According to paper PMC3983359 (Journal of Medicinal Chemistry, 2014):
Converted amounts (≈) assume the structure as drawn. “Also recorded” adds a separate entry of the source. Counter-ions that a name gives are not always drawn. Each block holds one compound with its values, some of them ahead of it. Peptide text beside a SMILES is read from it. * marks the point of attachment. βNA = c1ccc2cc(N*)ccc2c1

Experiments:
[1] = system: B. subtilis; experiment: MIC determination, broth dilution, B. subtilis; format: cell-based, Bacillus subtilis; conditions: for MIC: Bacillus subtilis
How it was run: (§1)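 Bacterial MIC followed NCCLS M07 broth microdilution. Test compound in DMSO (1 μL) added to 50 μL cation-adjusted Mueller Hinton II broth, then ~1 × 10^3 cfu from overnight liquid culture. Incubated at 30–37 °C for 16–20 h. MIC taken as the first well without visible growth. For imaging, 0.7% w/v resazurin (10 μL) added, then 4 h at 37 °C.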

[2] = system: B. subtilis 168; experiment: Membrane damage assessment; format: cell-based, Bacillus subtilis; conditions: 15 min incubation, up to 10-fold MIC, Syto9/propidium iodide
How it was run: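 B. subtilis membrane integrity assessed by fluorescence microscopy with Syto9, which stains all cells, and propidium iodide, which enters only compromised cells. […] Stained cells were counted.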

[3] = target: T1, Sfp-PPTase (Bacillus subtilis, UniProt P39135); experiment: Rescue-by-dilution reversibility experiment; format: biochemical; conditions: 100-fold dilution from conditions producing 90% inhibition
T1 sequence (P39135 1-224): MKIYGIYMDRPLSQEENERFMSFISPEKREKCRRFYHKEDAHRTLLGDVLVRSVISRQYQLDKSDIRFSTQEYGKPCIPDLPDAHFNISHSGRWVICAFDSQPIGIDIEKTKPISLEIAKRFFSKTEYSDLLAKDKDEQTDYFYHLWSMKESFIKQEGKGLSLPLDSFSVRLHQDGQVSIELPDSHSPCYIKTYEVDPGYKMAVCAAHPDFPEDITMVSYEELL

[4] = target: T2, B. subtilis Sfp-PPTase (Bacillus subtilis, UniProt P39135); experiment: Sfp-PPTase qHTS assay; format: biochemical; conditions: for IC50 ± SD: triplicate; for Sfp-PPTase inhibitory activity in words: SAR discussion
T2 sequence (P39135 1-224): T1 sequence (P39135 1-224)

[5] = system: B. subtilis (HM489); experiment: B. subtilis HM489 antibacterial assay; format: cell-based, Bacillus subtilis; conditions: cellular ATP content, Bac-Titer Glo
[6] = system: HepG2 cells; experiment: HepG2 cytotoxicity counterscreen; format: cell-based, human; conditions: cellular ATP content, CellTiter-Glo, 48 hr
[7] = system: clinical strains of MRSA; experiment: MIC against clinical strains of S. aureus; format: cell-based, Staphylococcus aureus; conditions: all strains tested
[8] = system: P. aeruginosa; experiment: MIC determination, broth dilution, P. aeruginosa; format: cell-based, Pseudomonas aeruginosa; conditions: ATCC9028
How it was run: as §1

[9] = PAMPA passive permeability; format: in vitro ADME
[10] = system: E. coli; experiment: MIC determination, broth dilution, E. coli; format: cell-based, Escherichia coli; conditions: E. coli K12 and BW25113
How it was run: as §1

[11] = Mouse liver microsome stability; format: in vitro ADME
[12] = target: CYP2D6 (Homo sapiens, UniProt P10635); experiment: CYP2D6 inhibition; format: in vitro ADME; conditions: 2D6, 3 μM, substrate dextromethorphan
[13] = system: E. coli JW0451 (ΔacrB); experiment: Broth dilution with efflux-defective E. coli mutant; format: cell-based, Escherichia coli
How it was run: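 Broth microdilution: test compound in DMSO (1 μL) added to 50 μL cation-adjusted Mueller Hinton II broth, then ~1 × 10^3 cfu inoculum from overnight culture. Incubated at 30–37 °C for 16–20 h. MIC scored visually as the first well without growth. Efflux-defective ΔacrB strain JW0451 tested alongside wild-type BW25113.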

[14] = system: S. aureus BK2395 (PFGE USA500); experiment: Mouse model of S. aureus septicemia; format: in vivo; conditions: 55 30 mpk, vancomycin 50 mpk; 4, 24, 48 hours post infection
[15] = system: E. coli BW25113; experiment: Checkerboard synergy experiment with PAβN; format: cell-based, Escherichia coli; conditions: top concentrations tested
How it was run: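 Checkerboard broth dilution in E. coli BW25113 combining test compound with PAβN over concentration grids. Resazurin added (10 μL, 0.7% w/v) and incubated a further 4 h at 37 °C; purple wells scored as no metabolically active bacteria. At each test-compound concentration, the lowest PAβN concentration halting growth was recorded. FIC index was estimated as combined potency relative to the single components.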

[16] = system: Candida albicans; experiment: MIC determination, broth dilution, fungi; format: cell-based; conditions: C. albicans ATCC90028 and ATCC96901
How it was run: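 Fungal MIC followed NCCLS M27 broth microdilution against fluconazole-sensitive and fluconazole-resistant C. albicans strains. Inoculum was made by suspending 2-day-old colonies in RPMI 1640, ~1 × 10^3 cfu per well, with test compound in DMSO. Incubated at 30–37 °C for 48 h. MIC read visually as the first well without growth.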

[17] = system: S. aureus and B. subtilis; experiment: Minimum bactericidal concentration determination; format: cell-based
[18] = target: T3, human PPTase (Homo sapiens, UniProt Q9NRN7); experiment: Gel-based PPTase assay with the human enzyme; format: biochemical; conditions: concentrations up to 125 μM
T3 sequence (Q9NRN7 1-309): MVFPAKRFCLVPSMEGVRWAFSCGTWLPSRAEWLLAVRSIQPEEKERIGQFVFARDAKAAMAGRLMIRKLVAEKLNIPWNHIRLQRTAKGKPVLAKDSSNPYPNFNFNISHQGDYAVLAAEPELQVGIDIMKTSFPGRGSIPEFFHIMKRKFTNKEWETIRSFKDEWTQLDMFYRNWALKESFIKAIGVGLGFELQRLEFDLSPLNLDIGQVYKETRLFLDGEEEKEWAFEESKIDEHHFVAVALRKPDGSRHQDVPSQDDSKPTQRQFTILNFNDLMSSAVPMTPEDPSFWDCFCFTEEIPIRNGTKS

[19] = In vivo PK in male CD1 mice; set-up: species or system mouse
[20] = Compound stability in aqueous media and buffers; format: physicochemical; conditions: pH range 2–9, PBS and HEPES

Chain of CYP2D6 (P10635 whole entry): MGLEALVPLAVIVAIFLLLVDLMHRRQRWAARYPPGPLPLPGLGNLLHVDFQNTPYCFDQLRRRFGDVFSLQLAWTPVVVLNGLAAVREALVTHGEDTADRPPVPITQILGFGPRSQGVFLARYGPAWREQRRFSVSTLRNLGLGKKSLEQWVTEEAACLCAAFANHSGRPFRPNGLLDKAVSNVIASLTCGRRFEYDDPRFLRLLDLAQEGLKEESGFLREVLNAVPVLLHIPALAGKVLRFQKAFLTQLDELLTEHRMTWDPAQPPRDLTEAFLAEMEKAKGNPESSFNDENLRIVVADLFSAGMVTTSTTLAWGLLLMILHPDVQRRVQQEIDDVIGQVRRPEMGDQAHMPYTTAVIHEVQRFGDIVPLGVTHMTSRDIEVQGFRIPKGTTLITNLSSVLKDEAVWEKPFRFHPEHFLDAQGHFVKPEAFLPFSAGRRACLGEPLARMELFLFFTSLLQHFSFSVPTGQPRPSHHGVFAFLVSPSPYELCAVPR

Structure (SMILES): CCCCCCCCCCCCCCCC[N+](C)(C)C [CTAB, cetyltrimethylammonium bromide]
MIC [1]: ~2 µg/mL
bacterial cell membrane integrity [2]: rapid compromise of bacterial cell integrity

Structure (SMILES): O=C(N[C@H](CO)[C@H](O)c1ccc([N+](=O)[O-])cc1)C(Cl)Cl [Chloramphenicol]
MIC [1]: ~2 µg/mL (≈ 6.19 µM)
bacterial cell membrane integrity [2]: continued cellular viability

Structure (SMILES): FC(F)(F)c1cccc(N2CCN(C(=S)Nc3ccncc3)CC2)c1 [Compound 6]
IC50 ± SD ([4]; Table 1, HTS assay): inactive

Structure (SMILES): Cc1ccnc(NC(=S)NC2CCN(c3cccc(C(F)(F)F)c3)CC2)c1 [Compound 20]
IC50 ± SD ([4]; Table 1, HTS assay): inactive

Structure (SMILES): Cc1ccnc(NC(=S)N2CCN(c3ccccc3C(F)(F)F)CC2)c1 [Compound 22, N-(4-Methylpyridin-2-yl)-4-(2-(trifluoromethyl)phenyl)piperazine-1-carbothioamide Trifluoroacetate]
cytotoxicity (HepG2), IC50 [6]: inactive

Structure (SMILES): Cc1cc(C)nc(NC(=S)N2CCN(c3ccc(Cl)cc3C(F)(F)F)CC2)c1 [Compound 41, 4-(4-Chloro-2-(trifluoromethyl)phenyl)-N-(4,6-dimethylpyridin-2-yl)piperazine-1-carbothioamide Trifluoroacetate]
cytotoxicity (HepG2), IC50 [6]: inactive

Structure (SMILES): COc1ccnc(NC(=S)N2CCN(c3ncc(C(F)(F)F)cc3Cl)CC2)c1 [Compound 55, 4-(3-Chloro-5-(trifluoromethyl)pyridin-2-yl)-N-(4-methoxypyridin-2-yl)piperazine-1-carbothioamide Trifluoroacetate]
spread of potencies over the panel of clinical isolates [7]: ≤ 3 fold
concentration inhibiting the growth of B. subtilis ([1]; broth dilution, resazurin): 1.7 µg/mL
growth inhibition of P. aeruginosa [8]: No growth inhibition
PAMPA [9]: 1122 × 10^–6 cm/s
cytotoxicity (HepG2), IC50 [6]: inactive
growth inhibition of E. coli [10]: No growth inhibition
microsomal stability without NADPH ([11]; absence of NADPH cofactor, 1 h): completely stable
half-life ([11]; mouse, liver microsomes, microsomal stability (T1/2, min), mouse liver microsomes, with NADPH): 49.5 min
CYP inh (3 μM) (%) [12]: 25 (2D6) %
bacterial cell membrane integrity [2]: continued cellular viability
lowest concentration to which the ΔacrB strain is susceptible ([13]; E. coli JW0451, lesion in acrB locus): 12.5 µg/mL
lowest concentration inhibiting bacterial growth (Figure 4B) ([13]; legend: disruption of tolC): 12 µM
survival in mouse sepsis model [14]: did not increase survival
antibacterial activity of the single compound against BW25113 [15]: neither compound alone was found to possess antibacterial activity
growth inhibition of fungal organisms [16]: No growth inhibition
type of antibacterial activity [17]: bactericidal activity
inhibition of the human PPTase [18]: no inhibition; also recorded: null activity
adverse clinical observations ([19]; iv 3 and ip 30 mg/kg, 24 h period): did not result in any adverse clinical observations
time for which exposure exceeds the in vitro antibacterial MIC value ([19]; total drug concentration): over 8 h
degradation in aqueous media, buffers and mouse plasma [20]: no signs of degradation

Structure (SMILES): Cc1ccnc(NC(=S)NCCN(C)c2cccc(C(F)(F)F)c2)c1 [Compound 57]
Sfp-PPTase inhibitory activity in words [4]: lost all activity
IC50 ± SD ([4]; Table 3, HTS assay): inactive

Structure (SMILES): Cc1ccnc(NC(=S)NCCNc2cccc(C(F)(F)F)c2)c1 [Compound 58]
Sfp-PPTase inhibitory activity in words [4]: lost all activity
IC50 ± SD ([4]; Table 3, HTS assay): inactive

Structure (SMILES): Cc1ccnc(NC(=S)NC2CN(c3cccc(C(F)(F)F)c3)C2)c1 [Compound 59]
Sfp-PPTase inhibitory activity in words [4]: all activity is lost
IC50 ± SD ([4]; Table 3, HTS assay): inactive

Structure (SMILES): Cc1ccnc(NC(=S)N2CCC(Nc3cccc(C(F)(F)F)c3)CC2)c1 [Compound 63, N-(4-Methylpyridin-2-yl)-4-((3-(trifluoromethyl)phenyl)amino)piperidine-1-carbothioamide Trifluoroacetate]
cytotoxicity (HepG2), IC50 [6]: inactive

Structure (SMILES): Nc1ncnc2c1ncn2[C@@H]1O[C@H](COP(=O)(O)O)[C@@H](OP(=O)(O)O)[C@H]1O [PAP, 3′-phosphoadenosine 5′-monophosphate, reference compound]
reversibility of inhibition of Sfp [3]: reversible
inhibition of the human PPTase [18]: observed inhibition

Structure (SMILES): NC(N)=NCCC[C@H](NC(=O)[C@@H](N)Cc1ccccc1)C(=O)Nc1ccc2ccccc2c1 [PAβN, phenylarginine-β-naphthamide, reference compound] (H-Phe-Arg-βNA)
antibacterial activity of the single compound against BW25113 [15]: neither compound alone was found to possess antibacterial activity

Structure (SMILES): C/N=c1\nc(-c2ccccc2)n(-c2ccccc2)s1 [SCH-202676, reference compound]
reversibility of inhibition of Sfp [3]: irreversible inhibitor
inhibition of the human PPTase [18]: observed inhibition

Structure (SMILES): CN[C@H](CC(C)C)C(=O)N[C@H]1C(=O)N[C@@H](CC(N)=O)C(=O)N[C@H]2C(=O)N[C@H]3C(=O)N[C@H](C(=O)N[C@H](C(=O)O)c4cc(O)cc(O)c4-c4cc3ccc4O)[C@H](O)c3ccc(c(Cl)c3)Oc3cc2cc(c3O[C@@H]2O[C@H](CO)[C@@H](O)[C@H](O)[C@H]2O[C@H]2C[C@](C)(N)[C@H](O)[C@H](C)O2)Oc2ccc(cc2Cl)[C@H]1O [vancomycin, reference compound]
survival in mouse sepsis model [14]: completely protected animals from morbidity

Now from value to compound, other results behind:

reversibility of inhibition of Sfp [3]: completely reversible inhibition
Structure (SMILES): Cc1ccnc(NC(=S)N2CCN(c3cccc(C(F)(F)F)c3)CC2)c1 [Compound 1, N-(4-Methylpyridin-2-yl)-4-(3-(trifluoromethyl)phenyl)piperazine-1-carbothioamide Trifluoroacetate]

IC50 ± SD ([4]; Table 1, HTS assay): inactive
Structure (SMILES): FC(F)(F)c1cccc(N2CCN(C(=S)Nc3cc(C(F)(F)F)ccn3)CC2)c1 [Compound 4]

IC50 ± SD ([4]; Table 1, HTS assay): inactive
Structure (SMILES): Cc1cccc(NC(=S)N2CCN(c3cccc(C(F)(F)F)c3)CC2)c1 [Compound 5]

IC50 ± SD ([4]; Table 1, HTS assay): inactive
Sfp-PPTase IC50 ([4]; Table 4, HTS assay): inactive
Structure (SMILES): Cc1ccnc(NC(=O)N2CCN(c3cccc(C(F)(F)F)c3)CC2)c1 [Compound 12, N-(4-Methylpyridin-2-yl)-4-(3-(trifluoromethyl)phenyl)piperazine-1-carboxamide Trifluoroacetate]
B. subtilis (HM489) IC50 [5]: inactive

IC50 ± SD ([4]; Table 1, HTS assay): inactive
Structure (SMILES): Cc1ccnc(NC(=N)N2CCN(c3cccc(C(F)(F)F)c3)CC2)c1 [Compound 13]

Sfp-PPTase inhibitory activity in words [4]: complete loss of activity
IC50 ± SD ([4]; Table 1, HTS assay): inactive
Structure (SMILES): Cc1cc(C)nc(N/C(=N/C#N)N2CCN(c3cccc(C(F)(F)F)c3)CC2)c1 [Compound 14]

Sfp-PPTase inhibitory activity in words [4]: complete loss of activity
IC50 ± SD ([4]; Table 1, HTS assay): inactive
Structure (SMILES): Cc1cc(C)nc(NC(=C(C#N)C#N)N2CCN(c3cccc(C(F)(F)F)c3)CC2)c1 [Compound 15]

IC50 ± SD ([4]; Table 1, HTS assay): inactive
Structure (SMILES): Cc1cc(C)nc(Nc2nnc(N3CCN(c4cccc(C(F)(F)F)c4)CC3)s2)c1 [Compound 16]

IC50 ± SD ([4]; Table 1, HTS assay): inactive
Structure (SMILES): Cc1ccnc(N(C)C(=S)N2CCN(c3cccc(C(F)(F)F)c3)CC2)c1 [Compound 19]
